ABHD5-PLIN5 inh: ABHD5-PLIN5 protein interaction inhibition; Q00G26+Q8WTS1; 360,000 tested, 0.78% active; Split G. princeps luciferase complementation, luminescence, 4 h; inhibition, % at 4 µM;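 active means inhibition above the mean inhibition across every tested compound plus 3 SD, cut at about 22% in these data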;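 further: 0% = DMSO only wells and the 100% control is not disclosed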
Target sequence (Q00G26 whole entry, looked up): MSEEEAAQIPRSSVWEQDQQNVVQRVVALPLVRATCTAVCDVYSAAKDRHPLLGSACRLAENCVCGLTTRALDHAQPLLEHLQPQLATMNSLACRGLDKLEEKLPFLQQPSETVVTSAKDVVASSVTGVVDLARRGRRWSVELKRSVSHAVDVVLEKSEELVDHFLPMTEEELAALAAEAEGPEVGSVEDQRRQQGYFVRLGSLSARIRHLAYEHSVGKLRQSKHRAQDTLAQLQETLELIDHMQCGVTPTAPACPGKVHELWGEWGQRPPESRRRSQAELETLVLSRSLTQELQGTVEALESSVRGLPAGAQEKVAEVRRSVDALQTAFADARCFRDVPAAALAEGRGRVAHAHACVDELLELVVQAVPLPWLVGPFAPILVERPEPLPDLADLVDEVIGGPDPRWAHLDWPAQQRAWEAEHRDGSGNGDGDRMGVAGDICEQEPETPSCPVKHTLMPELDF
Target sequence (Q8WTS1 whole entry, looked up): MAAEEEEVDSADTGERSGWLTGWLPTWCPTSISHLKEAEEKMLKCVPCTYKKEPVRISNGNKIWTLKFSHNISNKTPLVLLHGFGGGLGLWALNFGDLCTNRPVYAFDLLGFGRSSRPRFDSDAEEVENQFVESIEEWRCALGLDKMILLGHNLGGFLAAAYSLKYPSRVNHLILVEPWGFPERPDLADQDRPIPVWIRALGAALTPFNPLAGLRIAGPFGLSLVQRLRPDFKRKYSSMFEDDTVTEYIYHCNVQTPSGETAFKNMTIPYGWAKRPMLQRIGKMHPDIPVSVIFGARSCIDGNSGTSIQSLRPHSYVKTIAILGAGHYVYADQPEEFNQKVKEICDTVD
rCAG binder: molecules binding r(CAG) RNA repeats; r(CAG) RNA repeat, TO-PRO-1 dye displacement fluorescence; inhibition, % at 3 µM; 370,000 tested, 1.3% active; AID 651821;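 active means inhibition above the plate cutoff, the mean of all test compounds on that plate plus 3 SD, cut at about 35% in these data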;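 further: 0% = DMSO alone and 100% = 100 µM mitoxantrone as full dye displacement; higher means more dye released from RNA so lower well fluorescence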
core dimer inh: blocks dimerization of HCV core protein; TR-FRET GST/Flag-core106 dimerization, 1536-well; inhibition, % at 5 µM; 300,000 tested, 0.33% active;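 active means inhibition above the mean of all tested compounds plus 3 SD, set per screening campaign, cut at about 45% in these data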
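assay system = GST-tagged and Flag-tagged HCV core protein residues 1-106 | controls = unlabelled core106 and no-GST-core106 wells | incubation = compound-protein-antibody incubation 4 h at 22.5 °C | probe or stimulus = Eu donor and XL665 acceptor anti-tag antibodies | read-out = % inhibition based on acceptor/donor emission ratio | signal = TR-FRET 671 and 617 nm emission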
NadD block: NadD (S. aureus) enzyme inhibition; purified NadD enzyme, colorimetric absorbance read-out; inhibition, % at 20 µM; 360,000 tested, 0.78% active; in the data active means inhibition above about 26%
rCAG binder conf: r(CAG) RNA repeat binding, confirmation | shares compounds with rCAG binder | AID 652065 | TO-PRO-1 dye displacement fluorescence | inhibition, % at 3 µM | 4,300 tested, 70% active;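 active means inhibition above a per-plate cutoff, the mean inhibition of sample wells plus 3 SD, cut at about 35% in these data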;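 further: loss of TO-PRO-1 fluorescence as compound displaces dye from 1x1 AA loop RNA; 0% = DMSO only wells and 100% = 100 µM mitoxantrone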
dCAG dye counter: counter-screen for rCAG RNA binders: DNA CAG dye complex inhibitors; shares compounds with rCAG binder; d(CAG) DNA oligo TO-PRO-1 dye displacement, fluorescence; inhibition, % at 3 µM; 4,300 tested, 94% active;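 active means inhibition above its plate's cutoff, the mean test-well inhibition plus 3 SD, cut at about 4.8% in these data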;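 further: 0% = DNA dye mix with DMSO and 100% = 100 µM mitoxantrone; hits displace the dye from DNA and so lower well fluorescence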
dCAG dye DR: DNA CAG dye complex inhibition, dose response counter-screen; shares compounds with rCAG binder; DNA CAG/GTC duplex TO-PRO-1 dye displacement fluorescence; IC50, µM; 250 tested, 20% active; AID 686960; in the data active means IC50 below about 10 µM
* marks the source's active call; other numbers are inactive results; i = inactive; . = not tested or not shown. This is a sample that favours compounds with a hit; in the whole collection about 2.6% have one here.

SMILES	ABHD5-PLIN5 inh	rCAG binder	core dimer inh	NadD block	rCAG binder conf	dCAG dye counter	others
Cc1cc(Cl)cc2c(N=Nc3ccccc3C(=O)O)c(O)[nH]c12	-3	39*	5	12	92*	76*
CCOC(=O)c1sc(N2C(=O)C(O)=C(C(=O)c3ccco3)C2c2cccc(Cl)c2)nc1C (configuration not stated)	-19	74*	-19	13	57*	19*
COc1cc2c(c3c1c(=O)c1cccc(F)c1n3C)C=CC(C)(C)O2	.	1	.	.	.	.
COCCN1C(=O)COc2ccccc2C1C(=O)NC(C)(C)C (configuration not stated)	-1	0	.	5	.	.
COc1ccc(C(C(=O)NC(C)(C)C)n2c(=O)c(-c3cc4ccccc4[nH]3)nc3ccccc32)cc1 (configuration not stated)	-2	18	.	.	.	.
Cc1cc(NC(=O)CSc2nc(-c3cccs3)cc(C(F)(F)F)n2)no1	-2	-1	1	-1	.	.
COC(=O)C1CN(Cc2ccccc2)CCS(=O)(=O)N1Cc1ccc(C(F)(F)F)cc1 (configuration not stated)	.	1	.	.	.	.
COc1ccccc1C(=O)NC(=O)COC(=O)c1ccc(Br)o1	0	-2	.	-2	.	.
Oc1c(Br)cc(Br)c(/C=N/n2c(-c3ccccc3)n[nH]c2=S)c1Br	-5	59*	16	4	43*	14*
CCOC(=O)c1c(/N=C/c2cc([N+](=O)[O-])ccc2O)sc(C)c1C	0	65*	24	0	9	7.2*
O=C(O)c1cc(S(=O)(=O)Nc2ccc(OCc3ccccc3)cc2)ccc1Br	-2	45*	13	-3	28	7.5*
Cc1c(Cc2ccccc2)c(=O)oc2cc(OCC(=O)N[C@@H](Cc3ccccc3)C(=O)O)ccc12	2	42*	3	2	45*	12*
CC1CCN(c2ccc(C(=O)O)cc2NS(=O)(=O)c2ccc(Cl)s2)CC1	.	29	.	.	.	.
COc1cc(C)ccc1S(=O)(=O)NC(=O)Cn1nnc(COc2ccc3c(c2)CCCC3)c1C	0	48*	.	4	42*	12*
CCCOc1ccc(C(CC(=O)O)NC(=O)c2sc3ccccc3c2Cl)cc1 (configuration not stated)	-2	53*	21	4	42*	9.9*
Cc1ccc(-c2nc3ccc(Cl)cn3c2Cc2ccccc2C(F)(F)F)cc1	0	42*	.	14	34	6.8*
COc1cccc(CNc2nc3cc(-c4cnn(Cc5ccccc5)c4)sc3c(=O)n2C)c1	4	14	.	3	.	.
CC(C)C[C@H]1CN(CCCC[C@H]2CNC(=O)C(=O)N2CCc2ccc(O)cc2)C(=O)C(=O)N1CCc1ccc(O)cc1	-4	3	.	5	.	.
CCc1cc(=O)oc2cc(C)cc(OCC(=O)N[C@@H](CSCc3ccccc3)C(=O)O)c12	3	47*	1	-4	40*	8.3*
Cc1cccc(CNC(=O)NC2CCCCN(Cc3cccc(Cl)c3)C2=O)c1 (configuration not stated)	.	1	.	.	.	.
O=S1(=O)c2ccc(N3CCN(Cc4ccccc4F)CC3)cc2Oc2ccccc2CN1Cc1cn(Cc2ccc(F)cc2)nn1	.	10	.	.	.	.
CN(C)S(=O)(=O)c1cccc(C(=O)N/N=C\c2ccccc2[N+](=O)[O-])c1	.	4	.	.	.	.
CCOC(=O)C1CSCCS(=O)(=O)N1Cc1ccc(F)cc1F (configuration not stated)	.	1	.	.	.	.
COc1ccc(Cl)c(NC(=O)C/C(C)=N/NC(=O)CCc2ccccc2)c1	15	37*	7	0	3	0
c1ccc(CN2CCC3CC2c2ccc(N4CCOCC4)cc23)cc1 (configuration not stated)	-8	0	.	1	.	.
SMILES	ABHD5-PLIN5 inh	rCAG binder	core dimer inh	NadD block	rCAG binder conf	dCAG dye counter	others
Cc1ccc(/C=C2\SC(=S)N(C3CCS(=O)(=O)C3)C2=O)o1 (configuration not stated)	2	24	-6	10	.	.
CCOC(=O)C(NC(=O)c1cccc(Cl)c1)(Nc1sc2c(c1C(N)=O)CCC2)C(F)(F)F (configuration not stated)	-3	11	1	2	.	.
Fc1cccc(Cc2c(-c3cccc(Br)c3)nc3ccc(Br)cn23)c1	-3	55*	.	17	7	4
COC(=O)C1CN(CC(C)C)CCS(=O)(=O)N1Cc1ccc(C(F)(F)F)cc1 (configuration not stated)	.	-2	.	.	.	.
CC1CN(C(=O)c2cccc(S(=O)(=O)Nc3cc(Cl)ccc3Cl)c2)CC(C)O1 (configuration not stated)	-2	41*	6	-1	33	5.5*
C/C(=N\NC(=O)c1cccc(S(=O)(=O)Nc2cccc(Cl)c2)c1)c1cccs1	4	32	1	14	.	.
CCOC(=O)c1c(NS(=O)(=O)Cc2ccccc2)sc2c1CCCC2	-1	45*	5	1	64*	21*	dCAG dye DR=>30
COc1cccc(C(=O)Nc2cccc(C(=O)NC3=NN(c4c(Cl)cc(Cl)cc4Cl)C(=O)C3)c2)c1	-12	56*	14	29	48*	17*
COC(=O)CCC(=O)Nc1nc(-c2ccccc2)cs1	7	3	3	1	.	.
O=C(CN1CCC(NC(=O)c2ccc(F)cc2)CC1)NCc1ccccc1F	5	4	-1	-2	.	.
Cc1c(OC(C(=O)O)c2ccccc2)ccc2c(-c3ccccc3)cc(=O)oc12 (configuration not stated)	-1	37*	19	-2	38*	9.0*
NC(c1csc(NC(=O)Nc2cccc(Cl)c2)n1)c1ccccc1Cl (configuration not stated)	-2	41*	.	18	50*	17*
O=c1cc(-c2ccc(O)c(O)c2)oc2ccc3ccccc3c12	2	41*	.	16	59*	28*
CC(=O)Nc1ccc(S(=O)(=O)Nc2nc3ccccc3nc2N2CCc3ccccc3C2)cc1	5	49*	3	13	60*	25*
CC(C)Nc1nc(Cl)nc(N(C#N)CN2C(=O)c3ccccc3S2(=O)=O)n1	19	1	-2	-2	.	.
CCCCOc1ccc(NC(=O)Nc2nnc(C)s2)cc1	4	37*	-1	-1	10	8.2*
C[C@@H]1O[C@H](C2CCCC2)CC2=C1C(=O)OC(C)(C)O2	0	-1	.	2	.	.
CCc1ccc([C@H]2C(C(=O)O)=C[C@@H](CC3CCCC3)N2S(=O)(=O)c2ccc(C)cc2)cc1	6	76*	.	12	62*	26*
CC(C)c1ccc(NC(=O)c2cc(-c3cc(F)ccc3OCC3CCCO3)n[nH]2)cc1 (configuration not stated)	-3	8	.	0	.	.
Cc1cc(C)cc(CC(=O)N2CCC2(C)C(=O)NS(=O)(=O)c2ccc(C(C)(C)C)cc2)c1 (configuration not stated)	-1	58*	.	0	50*	15*
Cc1ccc(S(=O)(=O)Nc2ccccc2C(=O)Nc2ccc(S(=O)(=O)Nc3nccc(C)n3)cc2)cc1	4	59*	7	10	55*	24*

Screening data as filed in PubChem.
